# In the library only some 2.5% were active in any assay of this set; here they are far more common.
# TRPC4 agonist: activators of mouse TRPC4 channel | HEK293 TRPC4beta/mu-opioid, Fluo4 calcium fluorescence; active compounds read high | B-score at 10 µM | 310,000 tested, 0.49% active | AID 2237;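 active = B-score above 5 SD of library B-scores, and initial fluorescence ratio not above library mean plus 5 SD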;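 also: positive B-score marks a calcium rise read as TRPC4 activation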
#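 Assay system: HEK293 stable line with TRPC4beta plus mu-opioid receptor. Times: dye 45 min RT, read 110 s. Measured by: kinetic Fluo4 calcium fluorescence. Measure: B score of integrated ratio. Controls: assay buffer as low control, maximal DAMGO as high control.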
# TRPC4 block: inhibitors of mouse TRPC4 channel; B-score at 10 µM; 300,000 tested, 0.39% active; Q9QUQ5; HEK293 TRPC4beta/mu-opioid, DAMGO-evoked Fluo4 calcium flux; active compounds read low;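 active = B-score over 3 SD under the library average, no early fluorescence shift, positive overall ratio signal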
#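 Test system – stable TRPC4beta/mu-opioid receptor HEK293 cells · Probe or stimulus – DAMGO, a submaximal dose followed by a maximal one · Dosing – one concentration per compound · Signal – Fluo4 calcium fluorescence by kinetic imaging, 5 s 1 Hz baseline · Evaluation – per-well B score of integrated baseline-normalized Fluo4 ratio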
# TRPC4 PAM: TRPC4 (mouse) allosteric potentiation; Q9QUQ5; HEK293 TRPC4beta/mu-opioid, DAMGO EC20, Fluo-4 Ca2+ flux; active compounds read high; B-score at 10 µM; 310,000 tested, 0.42% active;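 active = B-score of calcium response area above 5 SD of library B-scores, with initial fluorescence ratio within 5 SD of library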;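 also: B-score of integrated fluorescence ratio over time as area under calcium response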
# TRPC6 inh: blocks the mouse TRPC6 cation channel | AID 2553 | B-score at 10 µM | 310,000 tested, 1.1% active | HEK293-TRPC6, membrane potential dye, ACh-evoked depolarization; active compounds read low | Q61143;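 active = B-score under library mean minus 3 SD, initial fluorescence not abnormally high, positive integrated signal ratio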;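 also: B-score derived from integrated fluorescence ratio over the kinetic read; more negative B-score means stronger inhibition of depolarization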
# Target sequence (Q61143 whole entry, looked up): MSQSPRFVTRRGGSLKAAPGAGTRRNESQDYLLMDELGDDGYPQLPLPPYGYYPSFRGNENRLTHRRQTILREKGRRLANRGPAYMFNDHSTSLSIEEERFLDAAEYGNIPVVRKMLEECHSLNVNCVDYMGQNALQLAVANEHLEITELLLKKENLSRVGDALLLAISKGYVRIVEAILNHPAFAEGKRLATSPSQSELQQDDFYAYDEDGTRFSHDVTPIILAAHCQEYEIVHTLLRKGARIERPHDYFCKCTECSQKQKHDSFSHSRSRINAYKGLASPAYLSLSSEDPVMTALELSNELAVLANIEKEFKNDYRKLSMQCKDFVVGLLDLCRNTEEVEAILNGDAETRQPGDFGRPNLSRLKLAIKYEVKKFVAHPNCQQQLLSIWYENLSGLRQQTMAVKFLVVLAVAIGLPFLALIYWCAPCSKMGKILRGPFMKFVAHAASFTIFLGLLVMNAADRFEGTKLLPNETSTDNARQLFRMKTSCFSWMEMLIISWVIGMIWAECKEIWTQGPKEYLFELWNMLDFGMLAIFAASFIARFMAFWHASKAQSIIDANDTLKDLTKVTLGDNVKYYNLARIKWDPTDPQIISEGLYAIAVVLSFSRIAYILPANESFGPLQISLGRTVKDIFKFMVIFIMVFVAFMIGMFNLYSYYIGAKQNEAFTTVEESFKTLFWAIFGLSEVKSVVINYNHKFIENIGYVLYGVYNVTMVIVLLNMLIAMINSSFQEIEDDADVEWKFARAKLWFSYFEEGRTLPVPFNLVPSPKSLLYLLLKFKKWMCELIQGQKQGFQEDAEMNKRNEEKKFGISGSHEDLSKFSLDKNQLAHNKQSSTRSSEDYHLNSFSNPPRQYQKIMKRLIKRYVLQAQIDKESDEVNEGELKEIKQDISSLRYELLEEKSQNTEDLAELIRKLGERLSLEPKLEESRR
# Platelet DG rel: modulates dense granule release in human platelets | human platelet-rich plasma, SFLLRN dense granule ATP release, luminescence | inhibition, %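 (compounds screened at 7.5 µM in platelet-rich plasma)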 | 300,000 tested, 0.22% active;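 active = mean replicate score, as percent of positive control, at or above 50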
# TRPC6 act: mouse TRPC6 channel activation; HEK293-TRPC6 membrane potential dye fluorescence; active compounds read high; Q61143; B-score at 10 µM; 310,000 tested, 0.13% active; AID 2550;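 active = B-score of the integrated fluorescence ratio above library mean plus 3 SD, and starting fluorescence ratio within library mean plus 5 SD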;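 also: higher score means more depolarization so channel activation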
# TRPC4 sel inh 2: second selectivity test of TRPC6 inhibitors: effect on mouse TRPC4; shares compounds with TRPC6 inh; HEK293 TRPC4/MOR, membrane potential dye fluorescence; channel activated by saturating DAMGO dose; inhibition, % at 10 µM; 920 tested, 42% active; AID 2776;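 active = compounds whose fluorescence signal differed from control wells by over 3 SD, either direction, in both duplicate plates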
# TRPC4 spec: mouse TRPC4 off-target activity of TRPC6 inhibitors. AID 2777. 920 tested, 61% active. HEK293 TRPC4/mu-opioid, membrane potential fluorescence. shares compounds with TRPC6 inh. activity change, negative = inhibition, % at 10 µM;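 active = rise or fall in signal beyond 3 SD of buffer-only wells in both replicate plates, either sign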;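 also: integrated kinetic ratio of fluorescence range over baseline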
# HEK293 MPD ctr 2-1: second check of TRPC6 inhibitor effects in parental HEK293 cells; shares compounds with TRPC6 inh; parental HEK293 membrane potential dye fluorescence; maximal acetylcholine challenge after compound addition; signal change vs control, % at 10 µM; 920 tested, 31% active; AID 2779;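 active = membrane potential signal moving either way by over 3 SD of the maximum-effect control, in both duplicate plates, meaning non-specific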
# HEK293 MPD ctr-1: parental HEK293 nonspecific activity of TRPC6 inhibitors | membrane potential signal change, % at 10 µM | parental HEK293 membrane potential dye fluorescence | AID 2780 | shares compounds with TRPC6 inh | 920 tested, 60% active;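 active = membrane potential signal shifting up or down by more than 3 SD of buffer-only wells, on both duplicate plates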
# HEK293 MPD ctr-2: counter-screen for TRPC6 modulators: effect in parental HEK293 cells. membrane potential signal change, % at 10 µM. shares compounds with TRPC6 inh. 2,400 tested, 51% active. membrane potential dye fluorescence;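 active = membrane potential signal moves up or down beyond 5 SD from buffer-only wells, on both duplicate plates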
# HEK293 MPD ctr 2-2: second counter-screen for TRPC6 modulators: effect in parental HEK293 cells; shares compounds with TRPC6 inh; membrane potential dye fluorescence; after compound, maximal acetylcholine stimulation; inhibition, % at 10 µM; 2,400 tested, 14% active;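 active = membrane potential signal drops by more than 5 SD from the mean control signal, in both duplicate plates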;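 also: plate controls were acetylcholine ECmax control wells for no effect and buffer only wells for full effect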
# TRPC4/MOR mod: selectivity of TRPC6 modulators against mouse TRPC4. shares compounds with TRPC6 inh. HEK293 TRPC4/mu-opioid, membrane potential fluorescence. percent change from control (negative = decrease, positive = increase), % at 10 µM. 2,400 tested, 69% active. AID 488927;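 active = membrane potential signal moved up or down beyond 5 SD of buffer control wells, in both duplicate plates, actives on both sides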;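 also: plate controls were assay buffer wells for no effect and DAMGO maximal-effect wells for full effect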
# TRPC4/MOR inh 2: second check of whether TRPC6 modulators also affect mouse TRPC4; shares compounds with TRPC6 inh; HEK293 TRPC4/mu-opioid, membrane potential dye fluorescence; stimulated with maximal-effect DAMGO; inhibition, % at 10 µM; 2,400 tested, 55% active;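 active = drop in membrane potential signal beyond 5 SD of the control wells in both duplicate plates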;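 also: TRPC4 counter screen for TRPC6 hits run under conditions tuned for TRPC6 not TRPC4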
# TRPC6 inh conf: mouse TRPC6 inhibitor confirmation; AID 488960; 3,300 tested, 43% active; shares compounds with TRPC6 inh; inhibition, % at 10 µM; HEK293-TRPC6, membrane potential dye, ACh-evoked depolarization;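 active = fluorescence ratio falls more than 5 SD below the full-stimulation control mean, in both duplicate runs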;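 also: integrated fluorescence ratio of peak minus minimum over baseline after agonist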
# TRPC6 act confirm: mouse TRPC6 activator confirmation. HEK293-TRPC6 membrane potential dye fluorescence, FDSS. shares compounds with TRPC6 inh. activation, % at 10 µM. 2,800 tested, 11% active;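 active = ratio signal rise beyond 5 SD above unstimulated control wells' mean, seen in both duplicate runs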;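 also: plate controls were buffer EC0 wells for no effect and acetylcholine ECmax response for full effect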
# * = called active by the depositor; i = inactive; x = no result shown.
SMILES,TRPC4 agonist,TRPC4 block,TRPC4 PAM,TRPC6 inh,Platelet DG rel,TRPC6 act,HEK293 MPD ctr-2,HEK293 MPD ctr 2-2,TRPC4/MOR mod,TRPC4/MOR inh 2,TRPC6 inh conf,others
COc1ccc(C2C(C#N)=C(N)N(c3sc4c(c3C#N)CCCC4)C3=C2C(=O)CC(C)(C)C3)cc1OC (stereo unspecified),i,i,i,i,1,i,x,x,x,x,x,
C=C(C)COc1ccc(-c2ncncc2-c2ccccc2)c(O)c1,i,i,i,i,2,i,x,x,x,x,x,
Cc1cc(C)n(-c2ccc(C(F)(F)F)cc2[N+](=O)[O-])n1,i,i,i,-5.3*,-1,i,i,i,9.5%*,i,i,TRPC6 act confirm=i
Cc1ccc(S(=O)(=O)/N=C(/c2ccc(F)cc2)N(C)C)cc1,i,i,i,i,-2,i,x,x,x,x,x,
N#Cc1ccc(NC(=O)Nc2ccc(Cl)cc2)cc1,i,i,i,i,3,i,x,x,x,x,x,
COc1ccc(Nc2nc(NCCN3CCOCC3)nc(Nc3ccc(OC)cc3)n2)cc1,i,i,i,i,3,i,x,x,x,x,x,
OC(C#CCN1CCCCC1)(c1ccccc1)c1ccccc1,i,i,i,-7.5*,-3,i,x,x,x,x,81%*,TRPC4 sel inh 2=i;TRPC4 spec=1.1%*;HEK293 MPD ctr 2-1=-28%*;HEK293 MPD ctr-1=2.4%*;TRPC6 act confirm=i
Cc1ccc(CSCC(=O)N2CCN(c3ccc(F)cc3)CC2)cc1,i,i,i,i,1,i,x,x,x,x,x,
CCc1ccc(-c2nc(CN3CCC(C(=O)NCCN(CC)c4ccccc4)CC3)c(C)o2)cc1,i,i,i,-5.6*,0,i,i,i,i,62%*,i,TRPC6 act confirm=i
COc1ccc(S(=O)(=O)N2CCN(C3CCCC(C)C3)CC2)cc1 (stereo unspecified),i,i,i,i,1,i,x,x,x,x,x,
COc1ccc(C(C(=O)NC2CCCC2)N(C(=O)c2csnn2)C2CCCC2)cc1 (stereo unspecified),i,i,i,-6.3*,6,i,i,i,18%*,i,i,
COc1cccc(CNc2cnc3ccccc3c2)c1O,i,i,i,i,4,i,x,x,x,x,x,
Cc1cccc(-n2c(SCC(=O)N3CCC(C(=O)O)CC3)nc3ccccc3c2=O)c1C,i,i,i,i,-8,i,x,x,x,x,x,
COc1ccc2c(OC)c3ccoc3nc2c1OC,i,i,i,-5.6*,0,i,i,i,i,i,i,
C#Cc1ccc([C@@H]2C=C(C(=O)NCc3nc4ccccc4[nH]3)O[C@H](OCC)[C@H]2CCCO)cc1,i,i,i,i,13,i,x,x,x,x,x,
CCOC(=O)N1CCN(c2ccc(S(=O)(=O)N(Cc3ccccc3)Cc3ccccc3)cn2)CC1,i,i,i,-5.3*,11,i,i,i,12%*,i,i,TRPC6 act confirm=i
CCN1CCN(c2nc3c(c(=O)n(C)c(=O)n3C)n2CCSc2nccc(C)n2)CC1,i,i,i,-12*,-1,i,-284%*,118%*,-46%*,72%*,78%*,TRPC6 act confirm=i
N=c1c2c3c(sc2ncn1Cc1ccccc1)CCCC3,i,i,i,-6.5*,-20,i,i,i,-12%*,39%*,i,TRPC6 act confirm=i
Cc1cc([N+](=O)[O-])ccc1NCc1ccc2ccccc2c1,i,i,i,i,-1,i,x,x,x,x,x,
CN(C)CCCNc1nc2sc3c(c2c(=O)n1CCc1ccccc1)CCCCC3,i,i,i,-7*,17,i,x,x,x,x,i,TRPC4 sel inh 2=74%*;TRPC4 spec=-11%*;HEK293 MPD ctr 2-1=i;HEK293 MPD ctr-1=i;TRPC6 act confirm=i
CC1CCCC(C)N1C(=O)Cn1cnc2cc([N+](=O)[O-])ccc2c1=O (stereo unspecified),i,i,i,i,1,i,x,x,x,x,x,
Cc1ccc(C2(CCNS(=O)(=O)c3ccc(C)cc3)CCOC(C(C)C)C2)cc1 (stereo unspecified),i,i,i,i,-6,i,x,x,x,x,x,
CCOc1ccc(CN(C(=O)c2ccccn2)c2ccc(OC)c(Cl)c2)cc1,i,i,i,i,-13,i,x,x,x,x,x,

# Assay outcomes from PubChem.
